# Source: ChEMBL document CHEMBL5303300, “EUbOPEN Chemogenomics Library - Multiplex” (2023)
# “And” between values parts separate entries of the source, which are not always exact repeats. Identical values can stand only once.
# How the values were obtained:
# Type in all cases: toxicity, cell-based
# [1] = tested on: Fibroblast; assay: Multiplex assay against human fibroblast; details: number of replicates 2
# Summary of the method: (§1)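 Phenotypes for tubulin, mitochondrial mass and membrane permeability are expressed as per cents of healthy-nucleus cells. Cells were stained live at seeding with Hoechst33342, BioTracker Green Microtubule Cytoskeleton Dye, MitoTracker Red and Annexin V Alexa Fluor 680, then imaged after compound addition on a CQ1 microscope at 37°C and 5% CO2. Machine-learning gating in CellPathfinder separated Hoechst high-intensity objects from normal cells, divided normal cells by nuclear state (healthy, pyknosed, fragmented) and divided pyknosed cells into mitotic or apoptotic.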
# [2] = tested on: U2OS; assay: Multiplex assay against U2OS; details: human, number of replicates 2; summary of the method: as §1
# [3] = tested on: HEK-293T; assay: Multiplex assay against HEK293T; details: human, number of replicates 2; summary of the method: as §1
# [4] = 12 h, 1 µM, compound concentration 1 uM
# [5] = 12 h, 10 µM, compound concentration 10 uM
# [6] = 24 h, 1 µM, compound concentration 1 uM
# [7] = 24 h, 10 µM, compound concentration 10 uM
# [8] = 48 h, 1 µM, compound concentration 1 uM
# [9] = 48 h, 10 µM, compound concentration 10 uM
smiles,measurement,setting,value
O=C(NCc1ccc(F)cc1)N1CCN2C(=O)OC(c3ccccc3)(c3ccccc3)C2C1 (configuration not stated),Population Apoptotic (%),[1]; [4],41% and 22%
same,Population Fragmented Nuclei (%),[1]; [4],12% and 10%
same,Population Healthy Nuclei (%),[1]; [4],71% and 75%
same,Population Hoechst High Intensity Objects (%),[1]; [4],0%
same,Population Membrane Permeable-Phenotype (%),[1]; [4],10% and 5%
same,Population Mitochondria Different-Phenotype (%),[1]; [4],2% and 1%
same,Population Mitotic Cells (%),[1]; [4],58% and 77%
same,Population Normal (%),[1]; [4],99%
same,Population Pyknosed Nuclei (%),[1]; [4],15% and 14%
same,Population Tubulin-Different-Phenotype (%),[1]; [4],20% and 13%
same,Total Cell Count,[1]; [4],252
same,Population Apoptotic (%),[1]; [5],58% and 35%
same,Population Fragmented Nuclei (%),[1]; [5],14% and 9%
same,Population Healthy Nuclei (%),[1]; [5],69% and 77%
same,Population Hoechst High Intensity Objects (%),[1]; [5],0%
same,Population Membrane Permeable-Phenotype (%),[1]; [5],9% and 14%
same,Population Mitochondria Different-Phenotype (%),[1]; [5],3%
same,Population Mitotic Cells (%),[1]; [5],41% and 65%
same,Population Normal (%),[1]; [5],100% and 99%
same,Population Pyknosed Nuclei (%),[1]; [5],15% and 12%
same,Population Tubulin-Different-Phenotype (%),[1]; [5],69% and 59%
same,Total Cell Count,[1]; [5],153 and 155
same,Population Apoptotic (%),[1]; [6],59% and 46%
same,Population Fragmented Nuclei (%),[1]; [6],13% and 15%
same,Population Healthy Nuclei (%),[1]; [6],72% and 73%
same,Population Hoechst High Intensity Objects (%),[1]; [6],0%
same,Population Membrane Permeable-Phenotype (%),[1]; [6],6% and 3%
same,Population Mitochondria Different-Phenotype (%),[1]; [6],1% and 0%
same,Population Mitotic Cells (%),[1]; [6],40% and 53%
same,Population Normal (%),[1]; [6],100%
same,Population Pyknosed Nuclei (%),[1]; [6],14% and 10%
same,Population Tubulin-Different-Phenotype (%),[1]; [6],19% and 12%
same,Total Cell Count,[1]; [6],253 and 276
same,Population Apoptotic (%),[1]; [7],65% and 50%
same,Population Fragmented Nuclei (%),[1]; [7],12%
same,Population Healthy Nuclei (%),[1]; [7],68% and 75%
same,Population Hoechst High Intensity Objects (%),[1]; [7],0% and 1%
same,Population Membrane Permeable-Phenotype (%),[1]; [7],7% and 2%
same,Population Mitochondria Different-Phenotype (%),[1]; [7],9% and 7%
same,Population Mitotic Cells (%),[1]; [7],34% and 50%
same,Population Normal (%),[1]; [7],99% and 98%
same,Population Pyknosed Nuclei (%),[1]; [7],19% and 12%
same,Population Tubulin-Different-Phenotype (%),[1]; [7],61% and 48%
same,Total Cell Count,[1]; [7],153 and 151
same,Population Apoptotic (%),[1]; [8],62% and 69%
same,Population Fragmented Nuclei (%),[1]; [8],15% and 10%
same,Population Healthy Nuclei (%),[1]; [8],74% and 79%
same,Population Hoechst High Intensity Objects (%),[1]; [8],0%
same,Population Membrane Permeable-Phenotype (%),[1]; [8],7% and 3%
same,Population Mitochondria Different-Phenotype (%),[1]; [8],0%
same,Population Mitotic Cells (%),[1]; [8],37% and 30%
same,Population Normal (%),[1]; [8],100%
same,Population Pyknosed Nuclei (%),[1]; [8],10% and 9%
same,Population Tubulin-Different-Phenotype (%),[1]; [8],11% and 5%
same,Total Cell Count,[1]; [8],259 and 265
same,Population Apoptotic (%),[1]; [9],45% and 83%
same,Population Fragmented Nuclei (%),[1]; [9],15% and 12%
same,Population Healthy Nuclei (%),[1]; [9],69% and 75%
same,Population Hoechst High Intensity Objects (%),[1]; [9],0% and 1%
same,Population Membrane Permeable-Phenotype (%),[1]; [9],5%
same,Population Mitochondria Different-Phenotype (%),[1]; [9],2%
same,Population Normal (%),[1]; [9],100% and 98%
same,Population Pyknosed Nuclei (%),[1]; [9],15% and 12%
same,Population Tubulin-Different-Phenotype (%),[1]; [9],53% and 43%
same,Total Cell Count,[1]; [9],156 and 150
same,Population Apoptotic (%),[2]; [4],80% and 46%
same,Population Fragmented Nuclei (%),[2]; [4],11% and 2%
same,Population Healthy Nuclei (%),[2]; [4],69% and 86%
same,Population Hoechst High Intensity Objects (%),[2]; [4],3% and 0%
same,Population Membrane Permeable-Phenotype (%),[2]; [4],0% and 3%
same,Population Mitochondria Different-Phenotype (%),[2]; [4],0% and 1%
same,Population Mitotic Cells (%),[2]; [4],20% and 53%
same,Population Normal (%),[2]; [4],96% and 100%
same,Population Pyknosed Nuclei (%),[2]; [4],19% and 10%
same,Population Tubulin-Different-Phenotype (%),[2]; [4],61% and 62%
same,Population Apoptotic (%),[2]; [5],62% and 43%
same,Population Fragmented Nuclei (%),[2]; [5],7% and 4%
same,Population Healthy Nuclei (%),[2]; [5],71% and 86%
same,Population Hoechst High Intensity Objects (%),[2]; [5],0%
same,Population Membrane Permeable-Phenotype (%),[2]; [5],22% and 24%
same,Population Mitochondria Different-Phenotype (%),[2]; [5],22% and 17%
same,Population Mitotic Cells (%),[2]; [5],37% and 56%
same,Population Normal (%),[2]; [5],100% and 99%
same,Population Pyknosed Nuclei (%),[2]; [5],21% and 9%
same,Population Tubulin-Different-Phenotype (%),[2]; [5],88% and 60%
same,Population Apoptotic (%),[2]; [6],47% and 81%
same,Population Fragmented Nuclei (%),[2]; [6],2% and 8%
same,Population Healthy Nuclei (%),[2]; [6],88% and 58%
same,Population Hoechst High Intensity Objects (%),[2]; [6],0% and 2%
same,Population Membrane Permeable-Phenotype (%),[2]; [6],2% and 5%
same,Population Mitochondria Different-Phenotype (%),[2]; [6],0%
same,Population Mitotic Cells (%),[2]; [6],52% and 18%
same,Population Normal (%),[2]; [6],100% and 97%
same,Population Tubulin-Different-Phenotype (%),[2]; [6],72% and 45%
same,Population Apoptotic (%),[2]; [7],75% and 72%
same,Population Fragmented Nuclei (%),[2]; [7],2% and 6%
same,Population Healthy Nuclei (%),[2]; [7],64% and 78%
same,Population Hoechst High Intensity Objects (%),[2]; [7],0%
same,Population Membrane Permeable-Phenotype (%),[2]; [7],37% and 16%
same,Population Mitochondria Different-Phenotype (%),[2]; [7],45% and 36%
same,Population Mitotic Cells (%),[2]; [7],25% and 28%
same,Population Normal (%),[2]; [7],100%
same,Population Pyknosed Nuclei (%),[2]; [7],32% and 15%
same,Population Tubulin-Different-Phenotype (%),[2]; [7],83% and 53%
same,Population Apoptotic (%),[2]; [8],37% and 90%
same,Population Healthy Nuclei (%),[2]; [8],90% and 62%
same,Population Hoechst High Intensity Objects (%),[2]; [8],0% and 1%
same,Population Membrane Permeable-Phenotype (%),[2]; [8],1% and 9%
same,Population Mitochondria Different-Phenotype (%),[2]; [8],0%
same,Population Normal (%),[2]; [8],100% and 98%
same,Population Pyknosed Nuclei (%),[2]; [8],6% and 18%
same,Population Tubulin-Different-Phenotype (%),[2]; [8],86% and 48%
same,Population Apoptotic (%),[2]; [9],75% and 73%
same,Population Fragmented Nuclei (%),[2]; [9],7% and 5%
same,Population Healthy Nuclei (%),[2]; [9],57% and 75%
same,Population Hoechst High Intensity Objects (%),[2]; [9],0%
same,Population Membrane Permeable-Phenotype (%),[2]; [9],12% and 20%
same,Population Mitochondria Different-Phenotype (%),[2]; [9],37% and 19%
same,Population Mitotic Cells (%),[2]; [9],25% and 26%
same,Population Normal (%),[2]; [9],100%
same,Population Pyknosed Nuclei (%),[2]; [9],35% and 18%
same,Population Tubulin-Different-Phenotype (%),[2]; [9],68% and 42%
same,Population Apoptotic (%),[3]; [4],56% and 58%
same,Population Fragmented Nuclei (%),[3]; [4],5% and 3%
same,Population Healthy Nuclei (%),[3]; [4],82% and 77%
same,Population Hoechst High Intensity Objects (%),[3]; [4],8% and 6%
same,Population Membrane Permeable-Phenotype (%),[3]; [4],6% and 1%
same,Population Mitochondria Different-Phenotype (%),[3]; [4],18% and 19%
same,Population Mitotic Cells (%),[3]; [4],43% and 41%
same,Population Normal (%),[3]; [4],91% and 93%
same,Population Pyknosed Nuclei (%),[3]; [4],11% and 19%
same,Population Tubulin-Different-Phenotype (%),[3]; [4],76% and 63%
same,Total Cell Count,[3]; [4],761 and 454
same,Population Apoptotic (%),[3]; [5],72% and 41%
same,Population Fragmented Nuclei (%),[3]; [5],2%
same,Population Healthy Nuclei (%),[3]; [5],75% and 85%
same,Population Hoechst High Intensity Objects (%),[3]; [5],7% and 4%
same,Population Membrane Permeable-Phenotype (%),[3]; [5],5% and 3%
same,Population Mitochondria Different-Phenotype (%),[3]; [5],34% and 53%
same,Population Mitotic Cells (%),[3]; [5],27% and 58%
same,Population Normal (%),[3]; [5],92% and 95%
same,Population Pyknosed Nuclei (%),[3]; [5],21% and 12%
same,Population Tubulin-Different-Phenotype (%),[3]; [5],93% and 97%
same,Total Cell Count,[3]; [5],433 and 482
same,Population Apoptotic (%),[3]; [6],36% and 63%
same,Population Fragmented Nuclei (%),[3]; [6],8% and 5%
same,Population Healthy Nuclei (%),[3]; [6],83%
same,Population Hoechst High Intensity Objects (%),[3]; [6],7% and 9%
same,Population Membrane Permeable-Phenotype (%),[3]; [6],5% and 2%
same,Population Mitochondria Different-Phenotype (%),[3]; [6],4% and 8%
same,Population Mitotic Cells (%),[3]; [6],63% and 36%
same,Population Normal (%),[3]; [6],92% and 90%
same,Population Pyknosed Nuclei (%),[3]; [6],7% and 11%
same,Population Tubulin-Different-Phenotype (%),[3]; [6],51% and 38%
same,Total Cell Count,[3]; [6],1157 and 707
same,Population Apoptotic (%),[3]; [7],70% and 54%
same,Population Fragmented Nuclei (%),[3]; [7],2% and 4%
same,Population Healthy Nuclei (%),[3]; [7],83% and 85%
same,Population Hoechst High Intensity Objects (%),[3]; [7],9% and 5%
same,Population Membrane Permeable-Phenotype (%),[3]; [7],6% and 3%
same,Population Mitochondria Different-Phenotype (%),[3]; [7],31% and 55%
same,Population Mitotic Cells (%),[3]; [7],29% and 45%
same,Population Normal (%),[3]; [7],90% and 94%
same,Population Pyknosed Nuclei (%),[3]; [7],14% and 10%
same,Population Tubulin-Different-Phenotype (%),[3]; [7],90% and 94%
same,Total Cell Count,[3]; [7],529 and 537
same,Population Fragmented Nuclei (%),[3]; [8],16% and 10%
same,Population Healthy Nuclei (%),[3]; [8],80% and 86%
same,Population Hoechst High Intensity Objects (%),[3]; [8],9%
same,Population Membrane Permeable-Phenotype (%),[3]; [8],8% and 3%
same,Population Mitochondria Different-Phenotype (%),[3]; [8],0% and 1%
same,Population Mitotic Cells (%),[3]; [8],91% and 68%
same,Population Normal (%),[3]; [8],90%
same,Population Pyknosed Nuclei (%),[3]; [8],2% and 3%
same,Population Tubulin-Different-Phenotype (%),[3]; [8],30% and 21%
same,Total Cell Count,[3]; [8],2926 and 1423
same,Population Apoptotic (%),[3]; [9],45% and 43%
same,Population Fragmented Nuclei (%),[3]; [9],5% and 8%
same,Population Healthy Nuclei (%),[3]; [9],87% and 85%
same,Population Hoechst High Intensity Objects (%),[3]; [9],6%
same,Population Membrane Permeable-Phenotype (%),[3]; [9],6% and 10%
same,Population Mitochondria Different-Phenotype (%),[3]; [9],39% and 15%
same,Population Mitotic Cells (%),[3]; [9],55% and 56%
same,Population Normal (%),[3]; [9],93%
same,Population Pyknosed Nuclei (%),[3]; [9],6% and 5%
same,Population Tubulin-Different-Phenotype (%),[3]; [9],93% and 82%
same,Total Cell Count,[3]; [9],655 and 824
